ChEMBL document CHEMBL4359914, “Design, synthesis and biological evaluation of stereo- and regioisomers of amino aryl esters as multidrug resistance (MDR) reversers” (Eur J Med Chem, 2019)
Active and inactive are the calls of the source. The calls are words filed in the database; no cut-off is given here.

Experiments:
[1] = target: T1, ATP-dependent translocase ABCB1 (Homo sapiens, UniProt P08183); test: Inhibition of P-gp (unknown origin) expressed in MDCK-MDR1 cells assessed as increase in calcein-AM accumulation incubated for 30 mins by calcein-AM dye based fluorescence assay; type: cell-based
[2] = target: T1, ATP-dependent translocase ABCB1; test: Inhibition of P-gp in human K562/DOX cells assessed as drug level causing 50% increase in nuclear pirarubicin concentration incubated for 30 mins by fluorescence based assay; type: cell-based; details: read-out: I0.5
[3] = target: T1, ATP-dependent translocase ABCB1; test: Inhibition of P-gp in human K562/DOX cells assessed as drug level causing maximum increase in nuclear pirarubicin concentration incubated for 30 mins by fluorescence based assay relative to control; type: cell-based; details: 0.5 h
[4] = target: T2, Broad substrate specificity ATP-binding cassette transporter ABCG2 (Homo sapiens, UniProt Q9UNQ0); test: Inhibition of BCRP (unknown origin) expressed in MDCK cells assessed as increase in Hoechst 33342 accumulation incubated for 30 mins by Hoechst 33342 dye based fluorescence assay; type: cell-based
T2 sequence (Q9UNQ0 whole entry): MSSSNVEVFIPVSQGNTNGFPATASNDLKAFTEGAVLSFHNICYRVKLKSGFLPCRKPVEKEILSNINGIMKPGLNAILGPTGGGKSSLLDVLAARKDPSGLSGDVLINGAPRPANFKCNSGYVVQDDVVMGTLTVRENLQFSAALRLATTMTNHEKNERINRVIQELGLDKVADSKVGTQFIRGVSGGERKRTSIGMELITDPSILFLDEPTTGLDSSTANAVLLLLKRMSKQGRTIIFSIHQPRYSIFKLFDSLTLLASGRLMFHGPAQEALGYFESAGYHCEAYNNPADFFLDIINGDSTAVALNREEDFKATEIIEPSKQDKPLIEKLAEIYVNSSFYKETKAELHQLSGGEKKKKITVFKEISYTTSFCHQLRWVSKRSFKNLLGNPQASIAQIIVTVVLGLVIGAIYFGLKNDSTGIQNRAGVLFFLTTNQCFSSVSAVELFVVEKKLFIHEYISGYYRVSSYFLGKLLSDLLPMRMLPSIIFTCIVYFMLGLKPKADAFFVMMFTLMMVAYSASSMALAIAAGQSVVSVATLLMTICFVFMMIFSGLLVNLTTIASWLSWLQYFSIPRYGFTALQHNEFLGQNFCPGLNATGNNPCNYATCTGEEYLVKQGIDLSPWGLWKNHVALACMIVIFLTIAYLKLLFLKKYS

[5] = target: T1, ATP-dependent translocase ABCB1; test: Inhibition of MDR1 (unknown origin) expressed in MDCK-MDR1 cells assessed as decrease in ATP consumption incubated for 2 hrs by ATPlite luminescence assay; type: cell-based; details: mdck-mdr1, 2 h
[6] = Chemical stability of compound assessed as half life in PBS at 1 uM incubated 120 mins by LC-MS/MS analysis; type: physicochemical
Procedure, shortened: (§1)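 Analyte added to PBS or human plasma (healthy volunteer, stored at -80 °C) to 1 μM; incubated at 37 °C for 0, 30, 60 and 120 min, triplicate per time point. Internal standard solution added, centrifuged, supernatant dried under nitrogen and redissolved. Analyte quantified by LC-MS/MS in MRM mode; half-life derived from decay rate k.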

[7] = Stability of compound in human plasma assessed as half life at 1 uM incubated for 120 min by LC-MS/MS analysis; type: ADME, cell-free; procedure, shortened: as §1
BCRP (ABCG2) = target: T3, BCRP (ABCG2) (Homo sapiens, UniProt Q9UNQ0); test: Inhibition of BCRP (unknown origin) expressed in MDCK cells assessed as increase in Hoechst 33342 accumulation at upto 100 uM incubated for 30 mins by Hoechst 33342 dye based fluorescence assay; type: cell-based; details: MDCK cells expressing BCRP, probe Hoechst 33342
T3 sequence (Q9UNQ0 whole entry): T2 sequence (Q9UNQ0 whole entry)

MDCK [8] = test: Cytotoxicity against dog MDCK cells assessed as reduction in cell viability incubated for 24 hrs by MTT assay; type: cell-based; details: Canis lupus familiaris
Procedure, shortened: (§2)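 MDCK parental, MDCK-MDR1 and MDCK-MRP1 cells grown in DMEM high glucose with 10% FBS, 2 mM glutamine, penicillin/streptomycin at 37 °C, 5% CO2. Compound exposure 24 h; viability by MTT. EC50 taken per line; selectivity ratio computed as EC50 parental/EC50 MDR.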

MDCK-MDR1 [9] = test: Cytotoxicity against dog MDCK-MDR1 cells assessed as reduction in cell viability incubated for 24 hrs by MTT assay; type: functional, cell-based; details: Canis lupus familiaris, MDCK-MDR1, 24 h; procedure, shortened: as §2
MDCK-MDR1 [10] = test: Induction of ROS-mediated cell death in dog MDCK-MDR1 cells at 500 nM incubated for 24 hrs by DCFDA-AM staining based ATPlite luminescence assay; type: functional; details: Canis lupus familiaris
Procedure, shortened: (§3)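 Viability by ATPlite luminescence; untreated cell RLU set as 100%, results as % viable cells vs untreated. Quadruplicates, n = 3, means ± SD.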

MDCK-MDR1 [11] = test: Induction of ROS-mediated cell death in dog MDCK-MDR1 cells at 500 nM incubated for 24 hrs in presence of NAC by DCFDA-AM staining based ATPlite luminescence assay; type: functional; details: Canis lupus familiaris; procedure, shortened: as §3
MDCK-MDR1 [12] = test: Induction of ROS generation in dog MDCK-MDR1 cells at 500 nM incubated for 24 hrs by DCFDA-AM staining based ATPlite luminescence assay; type: functional, cell-based; details: Canis lupus familiaris
Procedure, shortened: (§4)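 MDCK-MRP1 or MDCK-MDR1 cells grown 24 h in fresh medium or with 500 nM compound, with or without 10 mM N-acetyl-cysteine. Intracellular ROS measured fluorimetrically with DCFDA-AM probe, expressed as nmol/mg cellular protein; duplicates, n = 3, means ± SD.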

P-gp (ABCB1) = P-gp (ABCB1) (Homo sapiens, UniProt P08183); test: Inhibition of P-gp (unknown origin) in […] MDCK-MDR1 cells assessed as increase in doxorubicin-induced cytotoxicity at 500 nM […] by MTT assay relative to control; type: cell-based; details: probe doxorubicin
MDCK [13] = test: Induction of ROS-mediated cell death in dog MDCK cells expressing MRP1 at 500 nM incubated for 24 hrs by DCFDA-AM staining based ATPlite luminescence assay; type: functional; details: Canis lupus familiaris; procedure, shortened: as §3
MDCK [14] = test: Induction of ROS-mediated cell death in dog MDCK cells expressing MRP1 at 500 nM in presence of NAC incubated for 24 hrs by DCFDA-AM staining based ATPlite luminescence assay; type: functional; details: Canis lupus familiaris; procedure, shortened: as §3
MDCK [15] = test: Cytotoxicity against dog MDCK cells expressing MRP1 assessed as reduction in cell viability incubated for 24 hrs by MTT assay; type: functional, cell-based; details: Canis lupus familiaris; procedure, shortened: as §2
MDCK [16] = test: Induction of ROS generation in dog MDCK cells over expressing MRP1 at 500 nM incubated for 24 hrs by DCFDA-AM staining based ATPlite luminescence assay; type: functional, cell-based; details: Canis lupus familiaris; procedure, shortened: as §4

T1 sequence (P08183 whole entry): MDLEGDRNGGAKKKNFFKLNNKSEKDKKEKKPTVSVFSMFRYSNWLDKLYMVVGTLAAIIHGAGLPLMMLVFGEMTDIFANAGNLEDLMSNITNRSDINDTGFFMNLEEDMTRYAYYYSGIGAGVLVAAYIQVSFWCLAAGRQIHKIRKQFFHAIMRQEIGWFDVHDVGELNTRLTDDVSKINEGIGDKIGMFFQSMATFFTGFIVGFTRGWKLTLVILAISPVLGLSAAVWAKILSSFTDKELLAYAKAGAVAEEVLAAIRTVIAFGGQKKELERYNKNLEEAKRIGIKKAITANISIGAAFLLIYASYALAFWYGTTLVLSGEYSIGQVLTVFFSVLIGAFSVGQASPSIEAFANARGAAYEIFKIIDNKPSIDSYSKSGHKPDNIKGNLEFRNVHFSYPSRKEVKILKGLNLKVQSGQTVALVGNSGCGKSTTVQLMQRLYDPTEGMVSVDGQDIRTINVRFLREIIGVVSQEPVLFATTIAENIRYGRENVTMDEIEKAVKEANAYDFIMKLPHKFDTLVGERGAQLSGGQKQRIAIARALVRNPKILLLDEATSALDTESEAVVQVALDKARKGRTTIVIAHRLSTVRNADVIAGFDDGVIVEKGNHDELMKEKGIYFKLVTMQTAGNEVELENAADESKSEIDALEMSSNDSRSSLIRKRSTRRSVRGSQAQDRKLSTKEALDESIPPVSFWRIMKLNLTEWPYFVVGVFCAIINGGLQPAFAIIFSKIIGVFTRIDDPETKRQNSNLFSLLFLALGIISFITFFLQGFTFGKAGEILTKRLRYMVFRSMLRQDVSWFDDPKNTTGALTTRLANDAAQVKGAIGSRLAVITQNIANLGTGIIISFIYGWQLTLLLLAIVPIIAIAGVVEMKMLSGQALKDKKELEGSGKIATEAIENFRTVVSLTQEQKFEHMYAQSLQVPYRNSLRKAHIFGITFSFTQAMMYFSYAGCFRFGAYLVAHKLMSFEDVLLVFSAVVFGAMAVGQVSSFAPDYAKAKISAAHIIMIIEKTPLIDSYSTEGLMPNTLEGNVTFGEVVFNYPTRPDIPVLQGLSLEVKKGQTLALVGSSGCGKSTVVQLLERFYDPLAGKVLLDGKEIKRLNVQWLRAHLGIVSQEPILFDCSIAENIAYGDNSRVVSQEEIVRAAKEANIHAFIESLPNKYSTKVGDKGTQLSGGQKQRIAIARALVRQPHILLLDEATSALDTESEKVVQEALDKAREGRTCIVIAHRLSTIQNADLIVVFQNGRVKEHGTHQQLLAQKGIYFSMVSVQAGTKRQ
P-gp (ABCB1), sequence (P08183 whole entry): as above

COc1cc(/C=C/C(=O)OC[C@H](C)CN(C)CCCCCOC(=O)c2cc(OC)c(OC)c(OC)c2)cc(OC)c1OC
EC50 [1]: 1 µM | IC50 [2]: 0.4 µM | Alpha max [3]: 0.99 | EC50 ([4]; mdck): Not Active | inhibition (INH) [5]: Not Active | half-life at 1 µM [6]: ≥ 4 h | half-life at 1 µM [7]: 0.483 h | inhibition at 0.5 h (BCRP (ABCG2)): 0%

COc1cc(/C=C/C(=O)OCCCN(C)C[C@H](C)COC(=O)c2cc(OC)c(OC)c(OC)c2)cc(OC)c1OC
EC50 [1]: 0.55 µM | IC50 [2]: 0.54 µM | Alpha max [3]: 0.89 | EC50 ([4]; read-out: EC50): 6.4 µM | inhibition (INH) [5]: Not Active | EC50 (MDCK [8]): 100 µM | EC50 (MDCK-MDR1 [9]): 40 µM | Activity (MDCK-MDR1 [10]): Active | Activity (MDCK-MDR1 [11]): Active | half-life at 1 µM [6]: ≥ 4 h | half-life at 1 µM [7]: ≥ 4 h | Activity (MDCK-MDR1 [12]): Active

COc1cc(/C=C/C(=O)OCCCCCN(C)C[C@@H](C)COC(=O)c2cc(OC)c(OC)c(OC)c2)cc(OC)c1OC
EC50 [1]: 0.31 µM | IC50 [2]: 0.35 µM | Alpha max [3]: 0.72 | EC50 ([4]; read-out: EC50): 41 µM | inhibition (INH) [5]: Not Active | inhibition at 24 h, 0.5 µM (P-gp (ABCB1)): 30% | EC50 (MDCK [8]): 100 µM | Activity (MDCK [13]): Active | Activity (MDCK [14]): Active | half-life at 1 µM [6]: ≥ 4 h | half-life at 1 µM [7]: ≥ 4 h | EC50 (MDCK [15]): 11.7 µM | Activity (MDCK [16]): Active
